bCat nuc transl – modulators of beta-catenin nuclear translocation | HeLa beta-catenin nuclear translocation, immunofluorescence imaging | nuclear translocation activity, % at 5 µM | 190,000 compounds, 0.3% hits;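 active = nuclear translocation activity above 50% at 5 µM, with a well cell count of 50 or more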;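 also: per-cell ratio of nuclear to cytoplasmic median beta-catenin stain intensity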
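Assay system: human HeLa cells, native beta-catenin; doses: 5 µM primary, 0.02–20 µM confirmation; incubation: compound treatment 24 h, 37°C, 5% CO2; technique: fluorescence imaging of beta-catenin antibody stain plus DAPI; measure: % activation, nuclear-to-cytoplasmic median beta-catenin signal ratio per cell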
Ba/F3 V617F tox – reduce viability of Ba/F3 cells dependent on JAK2V617F; Ba/F3 EpoR-JAK2V617F viability, ATP luminescence; inhibition, % at 5.6 µM; 220,000 compounds, 1.1% hits;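 active = inhibition above the campaign mean plus 3 SD over all tested compounds, cut at about 24% in these data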;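 also: cytokine-independent growth of Ba/F3 cells driven by EpoR plus mutant JAK2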
MT stabilizer – microtubule stabilization, imaging screen | HeLa tubulin immunostaining HCS, 24 h; share of cells brighter than vehicle mean+2SD | % tubulin-high responders, % at 10 µM | 200,000 compounds, 0.83% hits | AID 2205;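 active = plate Z-score above 3 for both tubulin-high and condensed-nucleus cell shares, with cell loss under 80%, at 10 µM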;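 also: anti alpha tubulin signal scored within the nucleus-defined area of each cell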
APP transl inh – APP translation inhibition | AID 1285 | 190,000 compounds, 0.82% hits | SH-SY5Y APP 5'UTR-luciferase reporter, luminescence | inhibition, % at 2 µM;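 active = inhibition above a set limit, derived from the sample mean plus 3 SD, cut at about 45% in these data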
L major viab – Leishmania major promastigote growth inhibition; 200,000 compounds, 9% hits; AID 1063; Leishmania major promastigotes, resazurin fluorescence viability; inhibition, % at 10 µM; in the data active = inhibition above about 50%;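 also: promastigotes grown with compound for 44 hours at 28 °C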
BaF3 parental – parental Ba/F3 viability inhibition as JAK2V617F counter-screen; CellTiter-Glo ATP luminescence; inhibition, % at 5.6 µM; 220,000 compounds, 1.1% hits;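 active = inhibition above a per-campaign cutoff, the mean inhibition of all tested compounds plus 3 SD, cut at about 27% in these data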
Numbers stand for hits; - = inactive; . = no result shown. Shown are actives, neighbours in structure and some others; about 9.6% of the full set was active somewhere.

SMILES	bCat nuc transl	Ba/F3 V617F tox	MT stabilizer	APP transl inh	L major viab	BaF3 parental
O=C(NC1CCCCC1)C(c1ccco1)N(CCc1ccccc1)C(=O)C(F)(F)F (centres undefined)	-	-	-	-	-	-
Cc1cccc(N2CCN(C(=O)N3CCCCC3)CC2)c1C	-	-	-	-	-	-
OCCC1CN(Cc2nc(-c3ccccc3)cs2)CCN1Cc1ccc(F)cc1 (centres undefined)	-	-	-	-	79	-
Cc1c(/C=N/NC(=O)CNc2ccccc2)c2ccccn2c1C(=O)c1ccncc1	-	-	-	-	100	-
CC/C(=N\NC(=O)c1ccc(Br)cc1)c1ccccc1	-	-	-	-	-	-
CCOC(=O)c1cc(CC)sc1NC(=O)c1ccc([N+](=O)[O-])c(N2CCOCC2)c1	-	-	-	-	-	-
Cc1ccc(S(=O)(=O)N2CCOCC2)cc1NC(=O)CNCC1CCCCC1	-	-	-	-	74	-
O=C(O)CC1(CC(=O)Nc2ccccc2N2CCOCC2)CCCC1	-	-	.	.	.	-
O=C(O)CSc1nc2c(c(C(F)(F)F)n1)CCCC2	-	-	-	-	-	-
O=C(O)/C=C/C(=O)NCc1ccccn1	-	-	-	-	-	-
O=c1c2sccc2nc(SCc2ccc([N+](=O)[O-])cc2)n1Cc1ccccn1	-	-	-	-	63	-
O=C(O)CC(CC(=O)Nc1ccc(F)c(Cl)c1)c1ccc(Cl)cc1Cl (centres undefined)	-	-	.	.	.	-
COc1cccc(-n2c(SCC(=O)Nc3nc4ccccc4s3)nc3ccccc3c2=O)c1	-	-	.	.	.	-
CN(C)N1C(N)=C(C#N)C(c2ccsc2)C2=C1CC(C)(C)CC2=O (centres undefined)	-	-	-	-	-	-
Cc1cccc(N(CC(=O)Nc2cccnc2)S(C)(=O)=O)c1	-	-	.	.	.	-
CCOc1ccc(CN2CCN(Cc3[nH]c4ccccc4c3C)CC2CCO)cc1 (centres undefined)	-	-	-	-	77	-
Cc1nc(NCCN2CCOCC2)c2oc3ccccc3c2n1	-	-	-	-	-	-
CC(=O)Nc1ccc(S(=O)(=O)N2CCN(c3cnn(C)c(=O)c3Cl)CC2)cc1	-	-	-	-	-	-
CC1(C)CC(=O)C(C=Nc2ccccc2Sc2ccccc2)=C(O)C1	-	-	-	-	71	-
COc1ccc(N2C(=O)C(Cl)=C(Oc3cccc(OC)c3)C2=O)cc1	-	-	-	49	-	-
Cc1ccc(-c2csc(NC(=O)CCNC(=O)c3ccc(Cl)cc3)n2)cc1	-	-	-	-	-	-
COc1ccc(C(=O)c2c(C)c3cc(C)ccc3n2CC(O)CN2CCOCC2)cc1 (centres undefined)	-	-	-	-	-	-
CC(C)(C)NCC(O)CON=C1c2ccccc2-c2ccccc21 (centres undefined)	-	-	-	-	98.8	-
Clc1cccc(Cl)c1/C=N/Nc1c(Cl)cncc1Cl	-	79	.	.	.	61
Cc1cc(C)c2c(N)c(C(=O)c3ccccc3)sc2n1	-	-	.	.	.	-
SMILES	bCat nuc transl	Ba/F3 V617F tox	MT stabilizer	APP transl inh	L major viab	BaF3 parental
Cc1cc(C)c(S(=O)(=O)N(C2=NCCS2)S(=O)(=O)c2c(C)cc(C)cc2C)c(C)c1	-	-	-	-	98	-
CCS(=O)(=O)N1Cc2ccccc2CC1C(=O)Nc1nc(C)cs1 (centres undefined)	-	-	-	-	-	-
Cc1cccc(-c2cc3nc4c(c(NCc5ccco5)n3n2)CCCC4)c1	-	-	-	-	67	-
C=CCn1c(SCC(=O)c2c(N)n(CCC)c(=O)n(C)c2=O)nnc1-c1ccncc1	-	-	-	-	-	-
Cc1cc(F)ccc1N1CCC(N2CCN(CCC(C)C)C(CCO)C2)CC1 (centres undefined)	-	-	-	-	94.9	-
O=C(Nc1ccc(Cl)c(C(F)(F)F)c1)NC1CC2CCCC(C1)N2Cc1ccccc1 (centres undefined)	.	-	-	-	100.4	-
Cc1nn(-c2ccccc2)c(Cl)c1/C=N/Nc1nc2ccccc2n1C	-	-	-	-	52	-
NC(=O)/C=C\C(=O)Nc1cccc(C(F)(F)F)c1	-	-	-	-	96	-
O=C(CCCc1cccs1)Nc1ccc2c(c1)OCO2	-	-	-	-	-	-
COc1ccc(NC(=O)OCCn2c([N+](=O)[O-])cnc2C)cc1	-	-	-	-	53.5	-
COc1cccc(-n2c(SCC(=O)Nc3sc4c(c3C(N)=O)CCC4)nc3ccccc3c2=O)c1	-	-	-	-	51.7	-
Cc1ccc(CNC(=O)c2ccc(OCC3CCCO3)cc2)cc1 (centres undefined)	-	-	-	-	68	-
Cc1c(N/N=C(\C#N)C(=O)c2ccccc2)c(=O)n(-c2ccccc2)n1C	-	-	-	77	-	-
Cc1ccc(OCc2nnc(SCC(=O)c3ccccc3)n2-c2ccccc2)cc1	-	-	-	-	100	-
CCOc1cc(S(=O)(=O)Nc2cc(C)cc(C)c2)ccc1Cl	-	-	-	-	95.7	-
CC1c2ccsc2CCN1S(=O)(=O)c1cccs1 (centres undefined)	-	-	.	.	.	-
COc1ccc(/C=N/NC2=NCCCCC2)c(OC)c1	-	-	-	-	-	-
CC(C)CNC(=S)NC1CC2CCCC(C1)N2C1CCCCC1 (centres undefined)	-	-	-	-	52.1	-
CN1CCN(CCCNC(=O)c2cc3c(-c4ccc(Cl)cc4)nn(C)c3s2)CC1	.	-	-	-	100	-
O=C(NCc1cccc(C(F)(F)F)c1)C1CC(c2c(Cl)cccc2Cl)=NO1 (centres undefined)	-	-	37	-	-	-
CCC1(C)Cc2ccccc2-c2nc3n(c(=O)c21)CC(C(=O)O)S3 (centres undefined)	-	-	-	-	-	-
Cc1nc2ccccn2c1/C(O)=C1\C(=O)C(=O)N(CCCN(C)C)C1c1ccc(F)cc1 (centres undefined)	.	-	-	-	-	-
Nc1nnc(CC(=O)N/N=C/c2ccc(-c3cccc(C(=O)O)c3)o2)s1	-	-	.	.	.	-
CCN(CCNC(=O)Nc1ccc(Cl)cc1)c1ccccc1	-	-	-	-	96	-
CC(C)CCN(C(=O)CNC(=O)c1cccs1)C(C(=O)NC1CCCCC1)c1cccnc1 (centres undefined)	-	-	.	.	.	-
COc1ccc(OC)c(/C=N/NC(=O)C(=O)NCc2cccnc2)c1	-	-	-	-	-	-
COc1ccc(NCc2nc3ccccc3n2CCOc2ccc(C)cc2)cc1	-	-	-	-	90.6	-
